Results: ChEMBL document CHEMBL1128480 (J Med Chem, 1995)

Assays:
[1] = Concentration displacing [3H]-sradipine binding to rat brain; type: tissue-based
Outline: (§1)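 Whole Sprague Dawley rat brain was homogenized in 25 mM HEPES/NaOH with 0.32 M sucrose and 0.1 mM PMSF (pH 7.4), and pellets were collected by centrifugation. Microsomes (0.3 mg protein/mL) received compound (10⁻⁶–10⁻¹¹ M) for a 5-min preincubation. Then 0.2 nM [³H]-(+)-methylisradipine was added with 0.5 mM CaCl₂, for 60 min at room temperature, followed by filtration and scintillation counting. Nonspecific binding was defined with 1 μM isradipine. Runs were 2–3 times in triplicate, fitted with LIGAND.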

Rattus norvegicus [2] = species on record: Rattus norvegicus; test: Effect on [3H]sradipine binding to rat brain.; type: tissue-based; outline: as §1
Cavia porcellus [3] = species on record: Cavia porcellus; test: Effect on [3H]sradipine binding to guinea pig ileum.
Outline: (§2)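 Guinea pig ileal longitudinal-muscle microsomes were prepared in 50 mM Tris with PMSF (pH 7.0) and spun down at 45 000g. Membranes (0.3 mg protein/mL) were preincubated 5 min with compound (10⁻⁶–10⁻¹¹ M), then incubated 60 min at room temperature with 0.2 nM [³H]-(+)-methylisradipine and 0.5 mM CaCl₂. Samples were filtered and counted. Nonspecific binding was set with 1 μM isradipine. Runs were 2–3 times in triplicate, analysed with LIGAND.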

Rattus norvegicus [4] = species on record: Rattus norvegicus; test: Effect on [3H]sradipine binding to rat heart.
Outline: (§3)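 Sprague Dawley rat ventricle microsomes were prepared in 50 mM Tris with PMSF (pH 7.4), with a final 100 000g spin. Membranes (0.3 mg protein/mL) were preincubated 5 min with compound (10⁻⁶–10⁻¹¹ M), then given 0.2 nM [³H]-(+)-methylisradipine with 0.5 mM CaCl₂ for 60 min at room temperature. Filter-bound label was counted. Nonspecific binding was taken from 1 μM isradipine. Experiments were repeated 2–3 times in triplicate, with LIGAND analysis.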

Cavia porcellus [5] = species on record: Cavia porcellus; test: Concentration displacing [3H]-sradipine binding to guinea pig ileum.; outline: as §2
[6] = Concentration displacing [3H]sradipine binding to rat heart.; outline: as §3
[7] = Concentration inhibiting [3H]sradipine binding to rat brain.; type: tissue-based; outline: as §1
Rattus norvegicus [8] = species on record: Rattus norvegicus; test: Effect on [3H]sradipine binding to rat brain; type: tissue-based; outline: as §1
[9] = Concentration displacing [3H]sradipine binding to rat brain.; type: tissue-based; outline: as §1

| Compound | Ki [1] [nM] | Bmax (Rattus norvegicus [2]) [fmol/mg] | Bmax (Cavia porcellus [3]) [fmol/mg] | Bmax (Rattus norvegicus [4]) | Ki (Cavia porcellus [5]) [nM] | Ki [6] [nM] | Ki [7] [nM] | Bmax (Rattus norvegicus [8]) [fmol/mg] | Ki [9] [nM] |
| --- | --- | --- | --- | --- | --- | --- | --- | --- | --- |
| COC(=O)C1=C(C)NC(C)=C(C(=O)OC[C@H]2CCCO2)[C@H]1c1ccccc1[N+](=O)[O-] (stereo in doubt) | 0.67 | 79.7 | 269 | 84.7 fM/mg | 2.04 | 1 | – | – | – |
| COC(=O)C1=C(C)NC(C)=C(C(=O)OC[C@@H]2CCCO2)[C@@H]1c1ccccc1[N+](=O)[O-] (stereo in doubt) | – | – | 261 | 65.3 fmol/mg | 24.8 | 13 | 18.1 | 77.2 | – |
| CO/C(O)=C1\C(C)=NC(C)=C(C(=O)OC[C@@H]2CCCO2)[C@H]1c1ccccc1[N+](=O)[O-] | – | 74.9 | 299 | 74.9 fmol/mg | 0.96 | 0.6 | – | – | 0.58 |
| CO/C(O)=C1\C(C)=NC(C)=C(C(=O)OC[C@H]2CCCO2)[C@@H]1c1ccccc1[N+](=O)[O-] | 17.7 | – | 250 | 81.4 fmol/mg | 11.1 | 5.95 | – | 79.1 | – |
